Like-named read-outs stand apart in the source and are kept apart here.
Assays:
[1] = Plasma pharmacokinetics at steady-state, LC-MS/MS, noncompartmental analysis; assay type: in vivo, human; conditions: for MR, metabolic ratio (AUCτ,ss of metabolite/AUCτ,ss of parent) / AUCτ,ss / Cmax,ss / CLss/F / Ctrough,ss: mean ± SD, N = 34
Summary of the method: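 Oral DPP-4 inhibitor 5 mg once daily, alone for 7 days or with sulfonylurea 4 mg. Plasma was sampled pre-dose and at 1, 2, 3, 4, 5, 6, 8 and 12 h at steady state, spun at 1900 g (4°C, 10 min) and frozen below −70°C. LC-MS/MS was linear over 0.1–60 μg/L. Noncompartmental analysis: Cmax,ss observed; AUCτ,ss and CLss by the linear-log trapezoidal method.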

[2] = Urinary excretion of evogliptin at steady-state; assay type: in vivo, human; conditions: for CL renal: human, urine and plasma, oral
Summary of the method: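 At steady state of oral DPP-4 inhibitor 5 mg once daily, urine was collected over 0–24 h and frozen below −70°C. Parent drug was measured by LC-MS/MS (linear 5–50,000 μg/L). feτ,ss was the amount excreted unchanged divided by that day's dose. Renal clearance was the amount excreted divided by plasma AUCτ,ss.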

serum glucose = experiment: Oral glucose tolerance test, serum glucose; assay type: in vivo, human; conditions: OGTT 75 g glucose, steady-state, mean ± SD, N = 34
Summary of the method: (§1)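 Healthy Korean men aged 19–45 years (BMI 18–27 kg/m2) in a randomized, open-label, 3-period crossover study. Treatments were oral once daily: DPP-4 inhibitor 5 mg, sulfonylurea 4 mg, or both. After an overnight fast, subjects took 75 g glucose; serum glucose and insulin were sampled at 0, 0.25, 0.5, 1, 1.5, 2 and 3 h, at baseline (day −1) and at steady state. Peaks were read directly; areas used the linear trapezoidal method. Δ values subtracted baseline at each time point.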

serum insulin = experiment: Oral glucose tolerance test, serum insulin; assay type: in vivo, human; conditions: OGTT 75 g glucose, steady-state; mean ± SD; N = 34
Summary of the method: as §1

[3] = Safety and tolerability, adverse events; assay type: in vivo, human
Summary of the method: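 Adverse events, physical examinations, vital signs, 12-lead ECG and clinical laboratory tests were monitored throughout the crossover study in dosed healthy men. Investigators assessed whether each adverse event was related to treatment.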

[4] = cited from earlier work
CYP enzymes = conditions: ref unpublished in-house data; cited from earlier work
[5] = EVO+GLI: evogliptin 5 mg and glimepiride 4 mg once daily
[6] = EVO+GLI: evogliptin 5 mg and glimepiride 4 mg once daily, plasma
[7] = EVO: evogliptin 5 mg once daily
[8] = EVO: evogliptin 5 mg once daily, plasma
[9] = GLI: glimepiride 4 mg once daily
[10] = GLI: glimepiride 4 mg once daily, plasma

MR, metabolic ratio (AUCτ,ss of metabolite/AUCτ,ss of parent) [1, 5]	AUCτ,ss [1, 6]	Cmax,ss [1, 6]	MR, metabolic ratio (AUCτ,ss of metabolite/AUCτ,ss of parent) [1, 7]	AUCτ,ss [1, 8]	Cmax,ss [1, 8]	CLss/F [1, 5]	Ctrough,ss [1, 6]	half-life ([1]; human, plasma, oral)	SMILES	2 h PBG, 2 hour postprandial blood glucose (serum glucose)	AUGC, area under the serum glucose-time curve (serum glucose)	ΔAUGC, difference in the area under the serum glucose-time curve from baseline (serum glucose)	ΔGmax, difference in maximum serum glucose level from baseline (serum glucose)	AUEC, area under the serum insulin-time curve (serum insulin)	Emax, maximum serum insulin level (serum insulin)	ΔAUEC, difference in the area under the serum insulin-time curve from baseline (serum insulin)	ΔEmax, difference in maximum serum insulin level from baseline (serum insulin)	other results
0.09 ± 0.02 (0.04–0.13)	10.1 ± 2.8 (5.5–17) μg·h/L	0.7 ± 0.2 (0.4–1.0) μg/L	0.09 ± 0.02 (0.03–0.12)	9.8 ± 2.4 (6.3–14.6) μg·h/L	0.7 ± 0.2 (0.4–1.2) μg/L				CC(C)(C)OC[C@@H]1C(=O)NCCN1C(=O)C[C@H](N)[C@@H](O)c1cc(F)c(F)cc1F [Evogliptin M7, 4(S)-hydroxyevogliptin]									
0.1 ± 0.02 (0.05–0.13)	10.4 ± 2.5 (6–17) μg·h/L	0.6 ± 0.2 (0.3–1) μg/L	0.09 ± 0.02 (0.04–0.13)	10.3 ± 2.1 (6.8–14.7) μg·h/L	0.6 ± 0.2 (0.4–1.1) μg/L				CC(C)(C)OC[C@@H]1C(=O)NCCN1C(=O)C[C@H](N)[C@H](O)c1cc(F)c(F)cc1F [Evogliptin M8, 4(R)-hydroxyevogliptin]									
						46.9 ± 8.3 (28.4–62.4) L/h	3.1 ± 0.7 (2.2–5.1) μg/L	23.6 ± 5.9 h	CC(C)(C)OC[C@@H]1C(=O)NCCN1C(=O)C[C@H](N)Cc1cc(F)c(F)cc1F [Evogliptin, evogliptin]	114.7 ± 17.3 (83–164) mg/dL	334.9 mg·h/dL	−35.8 ± 39.2 (−137.6–18.5) mg·h/dL	−53.2 ± 32 (−162– −12) mg/dL	91.1 ± 48.6 (31.4–265) μIU·h/mL	53.1 ± 25.2 (16.3–124.2) μIU/mL	−19.2 ± 46.6 (−179.9–36.1) μIU·h/mL	−20.4 ± 35.5 (−142.5–21.7) μIU/mL	CLss/F [1, 7]: 45.6 ± 7.5 (26.5–56.1) L/h; Ctrough,ss [1, 8]: 3.3 ± 0.7 (2.2–5.6) μg/L; Day on which steady-state was achieved ([1]; evogliptin 5 mg once daily): 4 days; Tmax ([1]; human, plasma, oral): 3.5 h; AUC ([1]; human, plasma, oral, 5 mg): 113 ± 21.6 ng·h/mL; Cmax ([1]; human, plasma, oral, 5 mg): 6.7 ± 1.4 ng/mL; half-life ([1]; human, plasma, oral, 5 mg): 28.4 ± 8.9 h; feτ,ss, fraction excreted unchanged in urine during the dosing interval ([2]; EVO: evogliptin 5 mg once daily, urine 0–24 h, mean ± SD, N = 34): 19.1 ± 7.2 (6.7–43.9) %; CL renal [2]: 148 mL/min; CL renal ([2]; 5 mg): 140 mL/min; Gmax, maximum serum glucose level (serum glucose; healthy male subjects): 136.7 mg/dL; AUGC, area under the serum glucose-time curve (serum glucose; listed as EVO): 334.9 ± 31.7 (260–406.5) mg·h/dL; Diarrhea: number of subjects who reported adverse drug reactions (number of ADRs) ([3]; N = 35): 1 (1); Tmax, time to reach maximal plasma concentration ([4]; after oral administration): approximately 5 h; Induction or inhibition of CYP enzymes (CYP enzymes): did not induce or inhibit CYP enzymes
0.39 ± 0.1 (0.19–0.62)	652.6 ± 197.7 (387–1331.4) μg·h/L	84.2 ± 19 (55.8–137) μg/L							CCC1=C(C)CN(C(=O)NCCc2ccc(S(=O)(=O)NC(=O)NC3CCC(CO)CC3)cc2)C1=O (stereo not drawn) [Glimepiride M1, hydroxyglimepiride]									MR, metabolic ratio (AUCτ,ss of metabolite/AUCτ,ss of parent) [1, 9]: 0.4 ± 0.11 (0.2–0.63); AUCτ,ss [1, 10]: 611.9 ± 180.7 (309.4–1179.5) μg·h/L; Cmax,ss [1, 10]: 81.3 ± 20.6 (47.7–135.3) μg/L
						2.5 ± 0.8 (1.2–4.5) L/h	4.2 ± 6.3 (0–24.7) μg/L	4.2 ± 2 h	CCC1=C(C)CN(C(=O)NCCc2ccc(S(=O)(=O)NC(=O)N[C@H]3CC[C@H](C)CC3)cc2)C1=O [Glimepiride, glimepiride]	94.7 ± 23.9 (44–140) mg/dL	291.8 mg·h/dL	−67.5 ± 60 (−179.6–69.4) mg·h/dL	−68.9 ± 25.1 (−129– −22) mg/dL	141.7 ± 65.5 (40.7–318.2) μIU·h/mL	86.4 ± 43.8 (29.7–248.4) μIU/mL	17.9 ± 60.1 (−174.5–157.2) μIU·h/mL	12.9 ± 45.2 (−109.2–122.1) μIU/mL	CLss/F [1, 9]: 2.7 ± 1 (1.2–5.1) L/h; Ctrough,ss [1, 10]: 8.6 ± 10.9 (0–51.9) μg/L; AUC ([1]; human, plasma, oral, 4 mg): 1670 ± 624 ng·h/mL; Cmax ([1]; human, plasma, oral, 4 mg): 327 ± 98.5 ng/mL; half-life ([1]; human, plasma, oral, 4 mg): 4.7 ± 2.2 h; AUGC, area under the serum glucose-time curve (serum glucose; listed as GLI): 291.8 ± 48.5 (216.1–429.6) mg·h/dL; Number of AEs considered related to the investigational products ([3]; 35 subjects in safety assessment): five; Cold sweat: number of subjects who reported adverse drug reactions (number of ADRs) ([3]; N = 35): 1 (1); Dizziness: number of subjects who reported adverse drug reactions (number of ADRs) ([3]; N = 35): 1 (1); Hypoglycemia: number of subjects who reported adverse drug reactions (number of ADRs) ([3]; N = 35): 1 (1); Increased blood bilirubin: number of subjects who reported adverse drug reactions (number of ADRs) ([3]; N = 35): 1 (1); Nausea: number of subjects who reported adverse drug reactions (number of ADRs) ([3]; N = 35): 1 (1); Tmax ([4]; after oral administration): ≤ 3 h; half-life [4]: 1.2 to 1.5 h

Source: paper PMC7699451 (Drug Design, Development and Therapy, 2020)
